≈ marks a conversion by molar mass, not a printed value. Starred links: 1 amine or outer side, 2 acyl side, 3 side chain; linkers in the order of their positions; H or OH if unused. Residues, ends and D or L forms follow the SMILES beside them. *: point of attachment. Suc = O=C(CCC(=O)[*:2])[*:1]; OBn = c1ccc(CO*)cc1
Experiments:
Candida albicans [1] = experiment: Antiyeast activity against Candida albicans WD 18-4 assessed as total inhibition of fungal growth after 24 to 48 hrs by microdilution-colorimetric method; assay type: functional
Outline: (§1)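 Microdilution in yeast nitrogen base (0.67%) with 3% dextrose and 0.004% bromothymol blue, pH 7.2, filter-sterilized; twofold serial dilutions 1.28 mg/mL to 0.04 μg/mL. Overnight culture resuspended to about 2×10^6 cells/mL, 50-μL drop per well; organism-free and drug-free control wells. 48 h at 37 °C, read at 24 and 48 h. MIC is the lowest concentration with no blue-to-yellow/light green change; values normalized to molar equivalents of 5-FC.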

Pichia kudriavzevii = experiment: Antiyeast activity against Candida krusei 1-T assessed as total inhibition of fungal growth after 24 to 48 hrs by microdilution-colorimetric method; assay type: functional; outline: as §1
Saccharomyces cerevisiae = experiment: Antiyeast activity against Saccharomyces cerevisiae 9763 assessed as total inhibition of fungal growth after 24 to 48 hrs by microdilution-colorimetric method; assay type: functional; outline: as §1
Candida albicans [2] = experiment: Antiyeast activity against Candida albicans clinical isolate 1-V assessed as total inhibition of fungal growth after 24 to 48 hrs by microdilution-colorimetric method; assay type: functional; outline: as §1
[3] = Chemical stability of the compound in solutions of organism-free yeast nitrogen base assessed as half life at 50 uM at 37 degC by UV absorbance analysis; assay type: physicochemical; conditions: organism-free yeast nitrogen base solution
Outline: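 Organism-free yeast nitrogen base (0.67%) with 3% dextrose, pH 7.2 (KOH), held at 37 °C in thermostatted cells. Compound in Me2SO added to a final concentration of ca. 5×10^-5 M. Hydrolysis followed as the fall in absorbance at 305 nm over time, first-order fit. Slower compounds (t1/2 > 5 h) were incubated separately and aliquots read at intervals.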

Row | SMILES | MIC (Candida albicans [1]) | MIC (Pichia kudriavzevii) | MIC (Saccharomyces cerevisiae) | MIC (Candida albicans [2]) | half-life at 50 µM [3]
1 | CC(C)C[C@H](NC(=O)CCC(=O)Nc1nc(=O)[nH]cc1F)C(=O)N[C@@H](CC(C)C)C(=O)OCc1ccccc1 | 2.5 µg/mL (≈ 4.58 µM) | 20 µg/mL (≈ 36.7 µM) | 0.31 µg/mL (≈ 0.568 µM) | 0.62 µg/mL (≈ 1.14 µM) | 
2 | CC(C)(C)OC(=O)N[C@@H](CCC(=O)Nc1nc(=O)[nH]cc1F)C(=O)OCc1ccccc1 | 2.5 µg/mL (≈ 5.57 µM) | 20 µg/mL (≈ 44.6 µM) | 1.25 µg/mL (≈ 2.79 µM) | 2.5 µg/mL (≈ 5.57 µM) | 10 h
3 | CC(C)C[C@H](NC(=O)[C@H](C)NC(=O)CCC(=O)Nc1nc(=O)[nH]cc1F)C(=O)O | 5 µg/mL (≈ 12.1 µM) | 10 µg/mL (≈ 24.2 µM) | 0.31 µg/mL (≈ 0.75 µM) | 0.31 µg/mL (≈ 0.75 µM) | 1.7 h
4 | O=C(O)CCC(=O)NCC(=O)NCC(=O)OCc1ccccc1 (Suc-Gly-Gly-OBn) | > 20 µg/mL | 320 µg/mL (≈ 993 µM) | 320 µg/mL (≈ 993 µM) | 320 µg/mL (≈ 993 µM) | 
5 | CC(C)C[C@H](NC(=O)[C@H](C)NC(=O)CCC(=O)Nc1nc(=O)[nH]cc1F)C(=O)OCc1ccccc1 | 5 µg/mL (≈ 9.93 µM) | 20 µg/mL (≈ 39.7 µM) | 0.31 µg/mL (≈ 0.616 µM) | 0.62 µg/mL (≈ 1.23 µM) | 1.1 h
6 | O=C(CNC(=O)OCc1ccccc1)Nc1nc(=O)[nH]cc1F | 2.5 µg/mL (≈ 7.81 µM) | 10 µg/mL (≈ 31.2 µM) | 0.31 µg/mL (≈ 0.968 µM) | 0.62 µg/mL (≈ 1.94 µM) | 
7 | C[C@H](NC(=O)OC(C)(C)C)C(=O)NCC(=O)Nc1nc(=O)[nH]cc1F | 1.25 µg/mL (≈ 3.5 µM) | 20 µg/mL (≈ 56 µM) | 0.62 µg/mL (≈ 1.74 µM) | 0.62 µg/mL (≈ 1.74 µM) | 2.3 h
8 | CC(C)C[C@H](NC(=O)[C@H](CC(C)C)NC(=O)CCC(=O)Nc1nc(=O)[nH]cc1F)C(=O)O | 5 µg/mL (≈ 11 µM) | 10 µg/mL (≈ 22 µM) | 0.31 µg/mL (≈ 0.681 µM) | 0.31 µg/mL (≈ 0.681 µM) | 2.9 h
9 | CC(C)C[C@H](NC(=O)CCC(=O)O)C(=O)N[C@@H](CC(C)C)C(=O)OCc1ccccc1 | > 20 µg/mL | 320 µg/mL (≈ 736 µM) | 80 µg/mL (≈ 184 µM) | 80 µg/mL (≈ 184 µM) | 
10 | O=c1[nH]cc(F)c(=O)[nH]1 [FLUOROURACIL] | > 20 µg/mL | 2.5 µg/mL (≈ 19.2 µM) | 1.25 µg/mL (≈ 9.61 µM) | 2.5 µg/mL (≈ 19.2 µM) | 
11 | CC(=O)Nc1nc(O)ncc1F | 5 µg/mL (≈ 29.2 µM) | 40 µg/mL (≈ 234 µM) | 0.31 µg/mL (≈ 1.81 µM) | 2.5 µg/mL (≈ 14.6 µM) | 17.6 h
12 | Nc1nc(=O)[nH]cc1F [FLUCYTOSINE] | 5 µg/mL (≈ 38.7 µM) | 5 µg/mL (≈ 38.7 µM) | 0.31 µg/mL (≈ 2.4 µM) | 0.31 µg/mL (≈ 2.4 µM) | 
13 | O=C(CCC(=O)Nc1nc(=O)[nH]cc1F)NCC(=O)NCC(=O)OCc1ccccc1 | 5 µg/mL (≈ 11.5 µM) | 20 µg/mL (≈ 46.1 µM) | 0.62 µg/mL (≈ 1.43 µM) | 0.62 µg/mL (≈ 1.43 µM) | 0.3 h
14 | CC(C)C[C@H](NC(=O)[C@H](C)NC(=O)CCC(=O)O)C(=O)OCc1ccccc1 (Suc-Ala-Leu-OBn) | > 20 µg/mL | 320 µg/mL (≈ 815 µM) | 160 µg/mL (≈ 408 µM) | 80 µg/mL (≈ 204 µM) | 
15 | O=C(O)CCC(=O)O [SUCCINIC ACID] | > 20 µg/mL | 320 µg/mL (≈ 2710 µM) | 640 µg/mL (≈ 5420 µM) | 320 µg/mL (≈ 2710 µM) | 

From ChEMBL document CHEMBL3244264, “Anticandidal activity of 5-fluorocytosine-peptide conjugates” (J Med Chem, 1979)
